Paper PMC5042352 (Analytical methods : advancing methods and applications, 2016)
Like-named read-outs stand apart in the source and are kept apart here.

Key:
[1] = type: in vivo, human (Chinese male healthy subjects); details: for Tmax / T½ (half-life of elimination): single i.m. injection
[2] = reported; cited from earlier work
[3] = Stability of the analytes in human plasma at QC levels; type: in vitro ADME; details: n = 5; for Short-term Dev. (%) / Short-term MCM ± SD: 6 h, r.t.; for Short-term Dev. (%) / Short-term MCM ± SD / Long-term Dev. (%) / Long-term MCM ± SD / Freeze–thaw Dev. (%) / Freeze–thaw MCM ± SD: human plasma; for Long-term Dev. (%) / Long-term MCM ± SD: 40 days; for Long-term Dev. (%) / Long-term MCM ± SD / Freeze–thaw Dev. (%) / Freeze–thaw MCM ± SD: −40 °C; for The autosampler Dev. (24h, %) / The autosampler MCM ± SD (24h) / The autosampler Dev. (48h, %) / The autosampler MCM ± SD (48h): autosampler r.t.; for Freeze–thaw Dev. (%) / Freeze–thaw MCM ± SD: four cycles
Summary of the method: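 QC plasma made by spiking working solution into drug-free human plasma (1:9); the phosphate ester is pre-stabilised with 2M sodium cacodylate and 50% KF. Freeze-thaw: frozen at −40 °C for 24 h, thawed at 25 °C. Short-term: 6 h at room temperature. Long-term: −40 °C for 40 days. Quantified by UPLC-MS/MS against 1/x-weighted analyte/IS peak-area-ratio calibration curves.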

[4] = Reference formulation, mean ± SD, n = 23
[5] = Test formulation, mean ± SD, n = 23

Short-term Dev. (%) ([3]; high QC) | Short-term MCM ± SD ([3]; high QC) | Long-term Dev. (%) ([3]; high QC) | Long-term MCM ± SD ([3]; high QC) | The autosampler Dev. (24h, %) ([3]; high QC) [%] | The autosampler MCM ± SD (24h) ([3]; high QC) | The autosampler Dev. (48h, %) ([3]; high QC) [%] | The autosampler MCM ± SD (48h) ([3]; high QC) | Freeze–thaw Dev. (%) ([3]; high QC) | Freeze–thaw MCM ± SD ([3]; high QC) | Short-term Dev. (%) ([3]; low QC) | Short-term MCM ± SD ([3]; low QC) | Long-term Dev. (%) ([3]; low QC) | Long-term MCM ± SD ([3]; low QC) | The autosampler Dev. (24h, %) ([3]; low QC) [%] | The autosampler MCM ± SD (24h) ([3]; low QC) | The autosampler Dev. (48h, %) ([3]; low QC) [%] | The autosampler MCM ± SD (48h) ([3]; low QC) | Freeze–thaw Dev. (%) ([3]; low QC) | Freeze–thaw MCM ± SD ([3]; low QC) | SMILES | other results
−8.39 | 3.435 ± 0.353 × 10^−9 mol·dm^−3 | 10.5 | 4.185 ± 0.616 × 10^−9 mol·dm^−3 | −12.14 | 3.295 ± 0.304 × 10^−9 mol·dm^−3 | −4.7 | 3.574 ± 0.531 × 10^−9 mol·dm^−3 | 2.2 | 3.832 ± 0.330 × 10^−9 mol·dm^−3 | 9.09 | 0.214 ± 0.020 × 10^−9 mol·dm^−3 | 4.54 | 0.205 ± 0.027 × 10^−9 mol·dm^−3 | 5.68 | 0.208 ± 0.022 × 10^−9 mol·dm^−3 | −5.68 | 0.185 ± 0.025 × 10^−9 mol·dm^−3 | 12.5 | 0.221 ± 0.335 × 10^−9 mol·dm^−3 | CCC(=O)O[C@]1(C(=O)CO)[C@@H](C)C[C@H]2[C@@H]3CCC4=CC(=O)C=C[C@]4(C)[C@@]3(F)[C@@H](O)C[C@@]21C [B17P, betamethasone 17-monopropionate] | AUC0–∞ [1, 4]: 281.7 ± 91.50 × 10^−9 mol·dm^−3·h^−1; Tmax [1, 4]: 17.74 ± 13.04 h; T½ (half-life of elimination) [1, 4]: 106.6 ± 35.93 h; AUC0–∞ [1, 5]: 305.4 ± 108.1 × 10^−9 mol·dm^−3·h^−1; Tmax [1, 5]: 19.83 ± 12.27 h; T½ (half-life of elimination) [1, 5]: 101.3 ± 39.43 h; AUC0–t ([1]; Test formulation, t = 4 h (BDP), 120 h (BOH), 360 h (B17P), mean ± SD, n = 23): 259.2 ± 89.1 × 10^−9 mol·dm^−3·h^−1; elimination half-life time [2]: 80.8 h; Short-term Dev. (%) ([3]; middle QC): 2.08%; Short-term MCM ± SD ([3]; middle QC): 1.196 ± 0.112 × 10^−9 mol·dm^−3; Long-term Dev. (%) ([3]; middle QC): 5.91%; Long-term MCM ± SD ([3]; middle QC): 1.241 ± 0.129 × 10^−9 mol·dm^−3; The autosampler Dev. (24h, %) ([3]; middle QC): 7.80%; The autosampler MCM ± SD (24h) ([3]; middle QC): 1.266 ± 0.094 × 10^−9 mol·dm^−3; The autosampler Dev. (48h, %) ([3]; middle QC): −5.02%; The autosampler MCM ± SD (48h) ([3]; middle QC): 1.114 ± 0.129 × 10^−9 mol·dm^−3; Freeze–thaw Dev. (%) ([3]; middle QC): 6.62%; Freeze–thaw MCM ± SD ([3]; middle QC): 1.250 ± 0.112 × 10^−9 mol·dm^−3
−8.64 | 3.944 ± 0.303 × 10^−9 mol·dm^−3 | −9.13 | 3.924 ± 0.078 × 10^−9 mol·dm^−3 | −8.3 | 3.960 ± 0.160 × 10^−9 mol·dm^−3 | −9.13 | 3.924 ± 0.171 × 10^−9 mol·dm^−3 | −2.48 | 4.211 ± 0.301 × 10^−9 mol·dm^−3 | 2.97 | 0.463 ± 0.062 × 10^−9 mol·dm^−3 | 8.42 | 0.488 ± 0.067 × 10^−9 mol·dm^−3 | 7.92 | 0.486 ± 0.020 × 10^−9 mol·dm^−3 | −0.5 | 0.448 ± 0.038 × 10^−9 mol·dm^−3 | 2.97 | 0.463 ± 0.024 × 10^−9 mol·dm^−3 | CCC(=O)OCC(=O)[C@@]1(O)[C@@H](C)C[C@H]2[C@@H]3CCC4=CC(=O)C=C[C@]4(C)[C@@]3(F)[C@@H](O)C[C@@]21C [B21P, betamethasone 21-monopropionate] | plasma concentration in healthy subjects' plasma samples (detectability) ([1]; after i.m. injection of the compound medicine BSP and BDP): slightly above the LLOQ; Short-term Dev. (%) ([3]; middle QC): −2.87%; Short-term MCM ± SD ([3]; middle QC): 1.873 ± 0.094 × 10^−9 mol·dm^−3; Long-term Dev. (%) ([3]; middle QC): −1.98%; Long-term MCM ± SD ([3]; middle QC): 1.891 ± 0.143 × 10^−9 mol·dm^−3; The autosampler Dev. (24h, %) ([3]; middle QC): 2.05%; The autosampler MCM ± SD (24h) ([3]; middle QC): 1.993 ± 0.129 × 10^−9 mol·dm^−3; The autosampler MCM ± SD (48h) ([3]; middle QC): 2.007 ± 0.156 × 10^−9 mol·dm^−3; Freeze–thaw Dev. (%) ([3]; middle QC): 1.08%; Freeze–thaw MCM ± SD ([3]; middle QC): 1.949 ± 0.147 × 10^−9 mol·dm^−3
